# Measured values reported in ChEMBL document CHEMBL2176871, “Development of ligands at γ-aminobutyrric acid type A (GABAA) receptor subtype as new agents for pain relief” (Bioorg Med Chem, 2011).
# Activity calls are given as the source filed them.
# Legend:
# Rattus norvegicus [1] = experiment: Toxicity in Sprague-Dawley rat mononeuropathy pain model assessed as effect on contralateral paw pressure at 10 mg/kg, po after 15 mins by paw pressure test; type: organism-based; parameters: dose 10 mg/kg, route oral; settings: in vivo, 0.25 h
# How it was run: (§1)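 Same sciatic-ligation rat model, 14 days after surgery. Threshold measured on the non-operated contralateral hind paw by analgesimeter at 32 g/s; first-struggle endpoint; 250 g cut-off; pretest rats outside 40–75 g rejected. Compound given po in 10 ml/kg; readings at 15, 30 and 45 min.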
# Rattus norvegicus [2] = experiment: Antinociceptive activity in Sprague-Dawley rat mononeuropathy pain model assessed as increase in injured paw pressure at 30 mg/kg, po after 15 mins by paw pressure test relative to non-treated control; type: functional
# How it was run: (§2)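 Chronic constriction injury: loose ligatures placed on the common sciatic nerve under chloral hydrate; contralateral sham dissection. Tested 14 days after surgery. Paw pressure applied at 32 g/s; threshold taken as the force causing the first struggle; cut-off 250 g; pretest outliers (<40 g or >75 g) excluded. Oral dosing in 10 ml/kg; read at 15, 30 and 45 min; compared with a CMC-treated group.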
# Mus musculus [3] = experiment: Antihyperalgesic activity Swiss albino mouse […] assessed as licking latency time at 30 mg/kg, po after 15 mins by hot plate test (reference value: 14.9 +/- 1.1 secs); type: functional
# How it was run: (§3)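 Hot plate at 52.5 ± 0.1 °C in non-diabetic male Swiss mice. Latency to licking of fore or hind paws was timed before dosing and every 15 min up to 60 min after oral dosing. Mice with pretest latencies below 12 s or above 18 s were excluded. Cut-off was 45 s.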
# Rattus norvegicus [4] = experiment: Antinociceptive activity in Sprague-Dawley rat mononeuropathy pain model assessed as increase in injured paw pressure at 10 mg/kg, po after 30 mins by paw pressure test relative to non-treated control; type: functional; how it was run: as §2
# Rattus norvegicus [5] = experiment: Toxicity in Sprague-Dawley rat mononeuropathy pain model assessed as effect on contralateral paw pressure at 30 mg/kg, po after 30 mins by paw pressure test; type: organism-based; parameters: dose 30 mg/kg, route oral; settings: in vivo, 0.5 h; how it was run: as §1
# Rattus norvegicus [6] = experiment: Toxicity in Sprague-Dawley rat mononeuropathy pain model assessed as effect on contralateral paw pressure at 3 mg/kg, po after 30 mins by paw pressure test; type: organism-based; parameters: dose 3 mg/kg, route oral; settings: in vivo, 0.5 h; how it was run: as §1
# Rattus norvegicus [7] = experiment: Toxicity in Sprague-Dawley rat mononeuropathy pain model assessed as effect on contralateral paw pressure at 30 mg/kg, po after 45 mins by paw pressure test; type: organism-based; parameters: dose 30 mg/kg, route oral; settings: in vivo, 0.75 h; how it was run: as §1
# Rattus norvegicus [8] = experiment: Antinociceptive activity in Sprague-Dawley rat mononeuropathy pain model assessed as increase in injured paw pressure at 30 mg/kg, po after 45 mins by paw pressure test relative to non-treated control; type: functional; how it was run: as §2
# Mus musculus [9] = experiment: Antihyperalgesic activity Swiss albino mouse […] assessed as licking latency time at 30 mg/kg, po after 30 mins by hot plate test (reference value: 14.9 +/- 1.1 secs); type: functional; how it was run: as §3
# Rattus norvegicus [10] = experiment: Antinociceptive activity in Sprague-Dawley rat mononeuropathy pain model assessed as increase in injured paw pressure at 3 mg/kg, po after 45 mins by paw pressure test relative to non-treated control; type: functional; how it was run: as §2
# Mus musculus [11] = experiment: Anxiolytic-like activity in Swiss albino mouse at 10 mg/kg, po after 30 mins by light/dark box test; type: functional, organism-based; parameters: dose 10 mg/kg
# How it was run: (§4)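 Male Swiss mice tested in a two-compartment light/dark box. Transfers between compartments and time spent in the lit side recorded. Compound given po 30 min before testing, in 10 ml/kg; flumazenil given i.p. for antagonism; 8 mice per group.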
# Mus musculus [12] = experiment: Antihyperalgesic activity Swiss albino mouse […] assessed as licking latency time at 30 mg/kg, po after 60 mins by hot plate test (reference value: 14.9 +/- 1.1 secs); type: functional; how it was run: as §3
# Mus musculus [13] = experiment: Analgesic activity in Swiss albino mouse abdominal constriction model assessed as decrease in number of acetic acid-induced writhing at 10 to 30 mg/kg, po after 30 mins; type: functional, organism-based; settings: Abdomen
# How it was run: (§5)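 Male Swiss albino mice (23–30 g). Compounds given po in 1% CMC vehicle 30 min before the test. Acetic acid 0.6% injected i.p. at 10 ml/kg. Stretching movements were counted for 10 min, starting 5 min after the acetic acid injection. 8–15 mice per group.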
# Bos taurus = organism: Bos taurus; experiment: Displacement of [3H]Ro151788 from GABA(A)/BzR in bovine cerebral cortex membrane at 10 uM; type: cell membranes
# How it was run: (§6)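 Bovine cerebral cortex membranes in 50 mM Tris-citrate pH 7.4; [3H]flumazenil displacement. Compounds first tested at a fixed 10 µM; Ki determined only when inhibition exceeded 80%, using at least six concentrations. Five experiments run in triplicate; IC50 obtained by iterative curve fitting and converted to Ki with the Cheng–Prusoff equation.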
# Mus musculus [14] = experiment: Antihyperalgesic activity against streptozotocin-induced hyperalgesia in Swiss albino mouse […] assessed as licking latency time at 30 mg/kg, po after 45 mins by hot plate test (reference value: 10.4 +/- 0.8 secs); type: functional
# Rattus norvegicus [15] = experiment: Toxicity in Sprague-Dawley rat mononeuropathy pain model assessed as effect on contralateral paw pressure at 30 mg/kg, po after 15 mins by paw pressure test; type: organism-based; parameters: dose 30 mg/kg, route oral; settings: in vivo, 0.25 h; how it was run: as §1
# Rattus norvegicus [16] = experiment: Antinociceptive activity in Sprague-Dawley rat mononeuropathy pain model assessed as increase in injured paw pressure at 3 mg/kg, po after 30 mins by paw pressure test relative to non-treated control; type: functional; how it was run: as §2
# Mus musculus [17] = experiment: Antihyperalgesic activity against streptozotocin-induced hyperalgesia in Swiss albino mouse […] assessed as licking latency time at 30 mg/kg, po after 30 mins by hot plate test (reference value: 10.4 +/- 0.8 secs); type: functional
# Rattus norvegicus [18] = experiment: Toxicity in Sprague-Dawley rat mononeuropathy pain model assessed as effect on contralateral paw pressure at 3 mg/kg, po after 45 mins by paw pressure test; type: organism-based; parameters: dose 3 mg/kg, route oral; settings: in vivo, 0.75 h; how it was run: as §1
# Mus musculus [19] = experiment: Anticonvulsant activity in Swiss albino mouse […] assessed as protection against intraperitoneally administered pentylenetetrazol-induced seizures at 30 mg/kg, po after 30 mins; type: functional
# How it was run: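 Male Swiss albino mice. Compounds given po and PTZ 90 mg/kg injected 30 min later; PTZ was dissolved in 0.9% NaCl saline. Clonic generalized convulsions were recorded over 30 min. Each value is the mean of 10 mice. The methods give the PTZ route as s.c. and the table footnote gives it as ip.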
# Rattus norvegicus [20] = experiment: Toxicity in Sprague-Dawley rat mononeuropathy pain model assessed as effect on contralateral paw pressure at 3 mg/kg, po after 15 mins by paw pressure test; type: organism-based; parameters: dose 3 mg/kg, route oral; settings: in vivo, 0.25 h; how it was run: as §1
# Mus musculus [21] = experiment: Antihyperalgesic activity against streptozotocin-induced hyperalgesia in Swiss albino mouse […] assessed as licking latency time at 30 mg/kg, po after 15 mins by hot plate test (reference value: 10.4 +/- 0.8 secs); type: functional
# Rattus norvegicus [22] = experiment: Antinociceptive activity in Sprague-Dawley rat mononeuropathy pain model assessed as increase in injured paw pressure at 10 mg/kg, po after 15 mins by paw pressure test relative to non-treated control; type: functional; how it was run: as §2
# Rattus norvegicus [23] = experiment: Antinociceptive activity in Sprague-Dawley rat mononeuropathy pain model assessed as increase in injured paw pressure at 3 mg/kg, po after 15 mins by paw pressure test relative to non-treated control; type: functional; how it was run: as §2
# [24] = Displacement of [3H]Ro151788 from GABA(A)/BzR in bovine cerebral cortex membrane; type: cell membranes, Bos taurus; how it was run: as §6
# Mus musculus [25] = experiment: Antihyperalgesic activity against streptozotocin-induced hyperalgesia in Swiss albino mouse […] assessed as licking latency time at 30 mg/kg, po after 60 mins by hot plate test (reference value: 10.4 +/- 0.8 secs); type: functional
# Rattus norvegicus [26] = experiment: Toxicity in Sprague-Dawley rat mononeuropathy pain model assessed as effect on contralateral paw pressure at 10 mg/kg, po after 45 mins by paw pressure test; type: organism-based; parameters: dose 10 mg/kg, route oral; settings: in vivo, 0.75 h; how it was run: as §1
# Rattus norvegicus [27] = experiment: Antinociceptive activity in Sprague-Dawley rat mononeuropathy pain model assessed as increase in injured paw pressure at 10 mg/kg, po after 45 mins by paw pressure test relative to non-treated control; type: functional; how it was run: as §2
# Rattus norvegicus [28] = experiment: Antinociceptive activity in Sprague-Dawley rat mononeuropathy pain model assessed as increase in injured paw pressure at 30 mg/kg, po after 30 mins by paw pressure test relative to non-treated control; type: functional; how it was run: as §2
# Rattus norvegicus [29] = experiment: Toxicity in Sprague-Dawley rat mononeuropathy pain model assessed as effect on contralateral paw pressure at 10 mg/kg, po after 30 mins by paw pressure test; type: organism-based; parameters: dose 10 mg/kg, route oral; settings: in vivo, 0.5 h; how it was run: as §1
# Mus musculus [30] = experiment: Antihyperalgesic activity Swiss albino mouse […] assessed as licking latency time at 30 mg/kg, po after 45 mins by hot plate test (reference value: 14.9 +/- 1.1 secs); type: functional; how it was run: as §3
# Mus musculus [31] = experiment: Anxiolytic-like activity in Swiss albino mouse at 30 mg/kg, po after 30 mins by light/dark box test; type: functional, organism-based; parameters: dose 30 mg/kg; how it was run: as §4
# Mus musculus [32] = experiment: Antihyperalgesic activity Swiss albino mouse […] assessed as licking latency time at 30 mg/kg, po after 60 mins by hot plate test (reference value: 17.1 +/- 0.71 secs); type: functional; how it was run: as §3
# Mus musculus [33] = experiment: Antihyperalgesic activity Swiss albino mouse […] assessed as licking latency time at 30 mg/kg, po after 15 mins by hot plate test (reference value: 17.1 +/- 0.71 secs); type: functional; how it was run: as §3
# Mus musculus [34] = experiment: Antihyperalgesic activity against streptozotocin-induced hyperalgesia in Swiss albino mouse […] assessed as licking latency time at 30 mg/kg, po after 30 mins by hot plate test (reference value: 9.7 +/- 0.8 secs); type: functional
# Mus musculus [35] = experiment: Antihyperalgesic activity against streptozotocin-induced hyperalgesia in Swiss albino mouse […] assessed as licking latency time at 30 mg/kg, po after 15 mins by hot plate test (reference value: 9.7 +/- 0.8 secs); type: functional
# Mus musculus [36] = experiment: Antihyperalgesic activity Swiss albino mouse […] assessed as licking latency time at 30 mg/kg, po after 30 mins by hot plate test (reference value: 17.1 +/- 0.71 secs); type: functional; how it was run: as §3
# Mus musculus [37] = experiment: Antihyperalgesic activity Swiss albino mouse […] assessed as licking latency time at 30 mg/kg, po after 45 mins by hot plate test (reference value: 17.1 +/- 0.71 secs); type: functional; how it was run: as §3
# Mus musculus [38] = experiment: Antihyperalgesic activity against streptozotocin-induced hyperalgesia in Swiss albino mouse […] assessed as licking latency time at 30 mg/kg, po after 60 mins by hot plate test (reference value: 9.7 +/- 0.8 secs); type: functional
# Mus musculus [39] = experiment: Antihyperalgesic activity against streptozotocin-induced hyperalgesia in Swiss albino mouse […] assessed as licking latency time at 30 mg/kg, po after 45 mins by hot plate test (reference value: 9.7 +/- 0.8 secs); type: functional
# Mus musculus [40] = experiment: Analgesic activity in Swiss albino mouse abdominal constriction model assessed as decrease in number of acetic acid-induced writhing at 30 to 60 mg/kg, po after 30 mins; type: functional, organism-based; settings: Abdomen; how it was run: as §5
smiles,measurement,setting,value
[O-][n+]1nc2c(I)cnn2c2cc(NCc3ccccc3)ccc21,Activity,Rattus norvegicus [1],64.8 g
same,Activity,Rattus norvegicus [2],46.4 g
same,Time,Mus musculus [3],16.3 s
same,Activity,Rattus norvegicus [4],44.8 g
same,Activity,Rattus norvegicus [5],58.9 g
same,Activity,Rattus norvegicus [6],59.5 g
same,Activity,Rattus norvegicus [7],62.2 g
same,Activity,Rattus norvegicus [8],38.1 g
same,Time,Mus musculus [9],16.9 s
same,Activity,Rattus norvegicus [10],31.2 g
same,Activity,Mus musculus [11],Active
same,Time,Mus musculus [12],16.3 s
same,Activity,Mus musculus [13],inactive
same,inhibition,Bos taurus,> 80%
same,Time,Mus musculus [14],17.3 s
same,Activity,Rattus norvegicus [15],61.7 g
same,Activity,Rattus norvegicus [16],33.8 g
same,Time,Mus musculus [17],16.4 s
same,Activity,Rattus norvegicus [18],60.7 g
same,Activity,Mus musculus [19],10%
same,Activity,Rattus norvegicus [20],62.3 g
same,Time,Mus musculus [21],16.6 s
same,Activity,Rattus norvegicus [22],49.5 g
same,Activity,Rattus norvegicus [23],41.4 g
same,Ki,[24],0.109 nM
same,Time,Mus musculus [25],17.9 s
same,Activity,Rattus norvegicus [26],61.2 g
same,Activity,Rattus norvegicus [27],36.7 g
same,Activity,Rattus norvegicus [28],42.3 g
same,Activity,Rattus norvegicus [29],61.5 g
same,Time,Mus musculus [30],15.8 s
Cc1cnn2c1n[n+]([O-])c1ccc(NCc3ccccc3)cc12,Activity,Rattus norvegicus [2],27.4 g
same,Activity,Mus musculus [31],Active
same,Activity,Rattus norvegicus [5],63.2 g
same,Activity,Rattus norvegicus [7],62.5 g
same,Activity,Rattus norvegicus [8],28.5 g
same,Time,Mus musculus [32],17.8 s
same,Time,Mus musculus [33],6.8 s
same,Time,Mus musculus [34],11.3 s
same,Time,Mus musculus [35],9.6 s
same,Time,Mus musculus [36],18.2 s
same,Time,Mus musculus [37],18.3 s
same,inhibition,Bos taurus,> 80%
same,Time,Mus musculus [38],11.7 s
same,Activity,Rattus norvegicus [15],61.5 g
same,Activity,Mus musculus [19],10%
same,Ki,[24],2.58 nM
same,Time,Mus musculus [39],10.2 s
same,Activity,Rattus norvegicus [28],27 g
same,Activity,Mus musculus [40],inactive
